From the RNAGym collection of RNA variant scans (doi:10.1126/science.aae0568)
This sample holds only a part of the variants without activity.

B1: tRNA (parent)
chain: GUUCCGUUGGCGUAAUGGUAACGCGUCUCCCUCCUAAGGAGAAGACUGCGGGUUCGAGUCCCGUACGGAACG

Variants of: B1
Assay: yeast fitness relative to wild type (ratio to wild type); higher = fitter; tRNA-Arg(CCU), competitive growth, 37 C, YPD
Outline: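 Amplicons of the tRNA-Arg(CCU) gene were sequenced, 100-nucleotide paired-end, from the start population and from each end population of a pooled yeast competition. The competition, in six parallel replicates, lasted 24 hours in YPD at 37°C. Fitness relative to wild type was calculated from changes in genotype frequencies. Genotypes had to have ≥ 100 starting reads, and estimates < 0.5 were set to 0.5.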

Point of comparison: A45G G56A, yeast fitness 1.1. Against it:
- C22A A69U A70C — lower, 0.685
- U3C C5G U28G C31U G51A U54A U59A — lower, ≤ 0.5
- C34U G39C A45G — lower, ≤ 0.5
- U2G G44C G58C — lower, 0.647
- G9A U19C C66U — lower, 0.742
- C24U C30A A37G U64A C66U A70G — lower, ≤ 0.5
- C11U C27U C46U A57U — lower, 0.647
- C4A C11A U47G — lower, ≤ 0.5
- G6A C30G — lower, 0.711
- C4A A14U C31U A40U G41C A45C A69C — lower, 0.599
- U19A U59A — lower, 0.845
- A20G C34G G41C G52A — lower, ≤ 0.5
- C46G G56A A57C C61U — lower, 0.575
- C29U G68A A69C — lower, ≤ 0.5
- A43C A45U — lower, 0.973
- G10A U13A C30U C55G G58C — lower, ≤ 0.5
- U2A C4G C55A — lower, 0.57
- C4U A42U C61G — lower, 0.593
- U3C A14U — lower, 0.639
- A43G A70G — lower, 0.977
- C5A A21C U54G C60U — lower, ≤ 0.5
- C5G C11G — lower, 0.614
- A36U G68A — lower, 0.642
- U8A U26A C55G — lower, ≤ 0.5
- A15G C33G — lower, 0.732
- C4A U7A U13A C30A U64C — lower, 0.56
- G23U U54G — lower, ≤ 0.5
- A15C U28A C34G C55A A57U U59C C60U — lower, ≤ 0.5
- G9A U47C — lower, 0.909
- A15G A57U C60G G68C — lower, ≤ 0.5
- U8A A69U — lower, 0.719
- A15U G18A C27A — lower, 1.03
- G9C C27G C46U — lower, 0.582
- A65G C66G G68A — lower, 0.575
- G25A C33U — lower, 0.655
- G18C A20G C55U G67C — lower, ≤ 0.5
- A20C U64G — lower, 0.746
- C4G G9C C46A U59A U64A — lower, ≤ 0.5
- C4G C11U C29U A45U — lower, ≤ 0.5
- U7A C29G A70C — lower, ≤ 0.5
- G6A C27G G38C — lower, ≤ 0.5
- U32C G52C — lower, 0.602
- C11G G12C A40G U47C G50C — lower, 0.897
- G9A G51A A57U U59C — lower, ≤ 0.5
- G9C C24U U26G G68U — lower, ≤ 0.5
- G10A C29G U53A G56C C62G A69C — lower, ≤ 0.5
- U8C A57U C61U — lower, 0.536
- C30A G63C — lower, 0.774
- U2G C49U C66U — lower, 0.606
- C11A C27G U64A A65G G67U — lower, ≤ 0.5
- C22U U53C G68C — lower, ≤ 0.5
- U7G C24G C27U C29A — lower, 0.6
- C11U C22G C30U U54C — lower, ≤ 0.5
- U35C G50C U54A — lower, ≤ 0.5
- A14G A20C A36U G39C — lower, ≤ 0.5
- C4U C22G C27U G50A G63A — lower, ≤ 0.5
- A15U G51A — lower, 0.722
- A20C C30G U53G C61G — lower, 0.621
- A14G A57C C62U — lower, ≤ 0.5
- C5G U26C A70G — lower, 0.632
- U2G C11G A20U C24G A42G — lower, ≤ 0.5
- C24G A37G G67C — lower, 0.549
- A40U A70G — lower, 0.934
- C22G C34G C61G A69G — lower, ≤ 0.5
- G10A U32A — lower, 0.601
- C22G A43C — lower, 0.708
- U3C U19G A21C U32A A37U — lower, ≤ 0.5
- C5G C11G A42C C49U — lower, ≤ 0.5
- A21G A36G A40C A42C — lower, ≤ 0.5
- A15G C60U C62U — lower, 0.64
- G10A C24U A36C A69C — lower, 0.534
- C11A G17A C33U A70C — lower, ≤ 0.5
- C30U G38A G68C — lower, 0.574
- U8C C24G C29A A43U G68C — lower, ≤ 0.5
- G25A A45U A57U — lower, ≤ 0.5
- U2G G18C U26A C33U C46U A57C — lower, ≤ 0.5
- C11A A21U U54G A65C — lower, ≤ 0.5
- C22A C29A G44C — lower, 0.605
- C30G G67A — lower, 0.619
- A21U C30G G48A — lower, ≤ 0.5
- C4U U8A U32G U35A C62U — lower, 0.707
- C5G A43G A69C — lower, 0.615
- A20G A42C — lower, 1.05
- G23A C55A — lower, ≤ 0.5
- C5U A21C C31U — lower, 0.695
- C49A A69U — lower, 0.681
- A14G A21U G56C G68C — lower, 0.637
- C4G G23A C55A C61A — lower, 0.667
- G6A C61U G63C — lower, ≤ 0.5
- U16A G18C G48C — lower, 0.646
- U13A C31U C46A — lower, 0.665
- C11A U59C C61A C62U — lower, ≤ 0.5
- G50A C60G — lower, 0.748
- C22U U32G C34U A40G — lower, 0.62
- C4A U32C A40U A69U — lower, ≤ 0.5
- G12C C24U A40U — lower, ≤ 0.5
- C5G C29U A37G A65G — lower, ≤ 0.5
- U8C A21U C34A A40C G68C — lower, ≤ 0.5
- A36C C46G G51A — lower, ≤ 0.5
- U13C G48A — lower, 0.853
- C11G C24U A42C A65C — lower, ≤ 0.5
- C27A — lower, 0.997
- U7C A45U — lower, 0.837
- C5U C22G C24G C31U A70C — lower, ≤ 0.5
- A14G A36U C46G C62A A69C — lower, ≤ 0.5
- G6A C11U C62A A65U C66U — lower, ≤ 0.5
- G6C U19C G38C G44C C46A — lower, ≤ 0.5
- C24G U28C C31G C66U — lower, ≤ 0.5
- A21C A43G C60G A65G — lower, ≤ 0.5
- G52C C66G — lower, 0.6
- C4U G10C C30A G50A — lower, ≤ 0.5
- C22G A36C — lower, 0.585
- A14U C30G — lower, 0.516
- C4G A21G C27U G52C G58A — lower, ≤ 0.5
- A15G C30G C49G A65U — lower, ≤ 0.5
- G25A A37C G51C A57G — lower, ≤ 0.5
- C29U A43C G50C C60A — lower, 0.634
- G44C U54C C66U — lower, 0.601
- U2A A57U — lower, 0.663
- G6A U19A G23A — lower, 0.603
- U26A C27U C29A A65G G68C — lower, ≤ 0.5
- C22G C34A U53C — lower, 0.543
- C4A U16C U35G A45U G51A — lower, ≤ 0.5
- G10C A20G — lower, 0.775
- G12A C61A G67A — lower, ≤ 0.5
- A15G A21G — lower, 1.02
- A20C U28C C29A A36U A40U C49G G63C A70U — lower, ≤ 0.5
- U13C C55G — lower, 0.645
- U7C C30A C60A — lower, ≤ 0.5
- U32G U35G A36C C61G A70G — lower, 0.583
- C24G A37G A43U C62G — lower, 0.77
- G44C G52A A69G — lower, ≤ 0.5
- U2G U3A C5U U7C U8C A20C U35C A37U A57C — lower, ≤ 0.5
- A21C C27U U47A — lower, 0.545
- C5U U19C G52A — lower, 0.625
- C4U U16A U26C C27A U47C — lower, ≤ 0.5
- U47G G50A C55A G56A — lower, 0.533
- A40U A42C C66A — lower, ≤ 0.5
- U8C G10A A40G — lower, 0.551
- G6C U35A A43U C62U G68C — lower, ≤ 0.5
- U2A U8C G23A C29G — lower, ≤ 0.5
- G12A U26A C31U G48A — lower, 0.711
- C5G A14G A36U — lower, 0.647
- G52C G56C — lower, ≤ 0.5
- C4A C5U C11G C30A — lower, ≤ 0.5
- U16C U53A — lower, 0.611
- C11U G48A G51C C60A U64C — lower, 0.887
- C22G C34G A43U C49A — lower, ≤ 0.5
- G6C U8C G23C C30A A42C G48C G52C — lower, ≤ 0.5
- C5A C11U A21G C24A G52A C60A A69G — lower, ≤ 0.5
- C4A U26A U32G U53A C62A G68C — lower, ≤ 0.5
- C34A A37C G67C A69G — lower, ≤ 0.5
- G10A C30U G50A A70U — lower, ≤ 0.5
- G17A G18A — lower, 0.65
- U16C A20U C30U G39C A45G A69C — lower, 0.592
- G10A C30G A36C G58A — lower, ≤ 0.5
- C29A A70U — lower, 0.891
- A45G G67C — lower, 0.872
- A20C C24G U64C — lower, 0.56
- U7C U28A C31U C55G C66U — lower, ≤ 0.5
- G10A U16A U28C A42C C66U — lower, ≤ 0.5
- A36G C49U U64C G68C — lower, ≤ 0.5
- A14U A21U C22U — lower, 0.527
- C31A A43U G63A A70C — lower, ≤ 0.5
- G9A G25C C30U A57G — lower, 0.526
- A15G A20C C34A — lower, ≤ 0.5
